Laboratory results from ChEMBL document CHEMBL3580599, “Synthesis and Biological Evaluation of Novel Homoisoflavonoids for Retinal Neovascularization” (J Med Chem, 2015).

Legend:
[1] = test system: Y79; assay: Growth inhibition of human Y79 cells assessed as reduction in cell number after 48 hrs by alamarBlue based fluorescence assay; assay type: functional; settings: Y79, 48 h
Outline: (§1)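 Cells (2,500 per well in growth medium) were allowed 24 h, then exposed 48 h to compound over 0.5 nM–500 μM. alamarBlue was added and fluorescence read 4 h later (ex 560/em 590 nm). Dose-response curves were fitted relative to DMSO control; compounds not reducing cell number ≥50% at the top concentration were reported as GI50 >100 μM.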

[2] = Growth inhibition of human 92-1 cells assessed as reduction in cell number after 48 hrs by alamarBlue based fluorescence assay; assay type: functional; outline: as §1
[3] = Growth inhibition of human HUVEC cells assessed as reduction in cell number after 48 hrs by alamarBlue based fluorescence assay; outline: as §1
[4] = Growth inhibition of human HREC cells assessed as reduction in cell number after 48 hrs by alamarBlue based fluorescence assay; assay type: functional; outline: as §1

SMILES	GI50 [1]	GI50 [2]	GI50 at 48 h [3]	GI50 [4]
COc1ccc(CC2COc3cc(OC)c(OC)c(OC)c3C2=O)cc1OC(=O)[C@H](CC(C)C)NC(=O)OC(C)(C)C (some centres not stated)	> 100 µM	> 100 µM	> 100 µM	0.13 µM
COc1cc(OC)c2c(c1)OCC(Cc1ccc(OC)c(O)c1)C2=O (configuration not stated)	4.2 µM	> 100 µM	2.5 µM	1.6 µM
CCCCNC(=O)N[C@@H](Cc1ccccc1)C(=O)Oc1cc(CC2COc3cc(OC)c(OC)c(OC)c3C2=O)ccc1OC (some centres not stated)	64 µM	> 100 µM	> 100 µM	1.4 µM
COc1cc2c(c(OC)c1OC)C(=O)/C(=C/c1ccc(O)c(O)c1)CO2	4 µM	9.5 µM	5 µM	7.6 µM
COc1ccc(CC2COc3cc(OC)c(OC)c(OC)c3C2=O)cc1OC(=O)CCc1ccccc1 (configuration not stated)	> 100 µM	> 100 µM	38 µM	0.22 µM
COc1cc2c(c(OC)c1OC)C(=O)/C(=C/c1ccc(OCc3ccccc3)c(OCc3ccccc3)c1)CO2	32 µM	> 100 µM	43 µM	72 µM
COc1ccc(CC2COc3cc(OC)c(OC)c(OC)c3C2=O)cc1C(=O)O (configuration not stated)	> 100 µM	> 100 µM	92 µM	> 100 µM
COc1cc(OC)c2c(c1)OC/C(=C\c1ccc(OC)c(O)c1)C2=O	14 µM	> 100 µM	15 µM	42 µM
COc1ccc(CC2COc3cc(OC)c(OC)c(OC)c3C2=O)cc1OC(=O)[C@H](CCc1ccccc1)NC(=O)OC(C)(C)C (some centres not stated)	> 100 µM	> 100 µM	> 100 µM	0.17 µM
COc1ccc(CC2COc3cc(OC)c(OC)c(OC)c3C2=O)cc1OC(=O)[C@H](Cc1ccccc1)NS(=O)(=O)c1ccc(C)cc1 (some centres not stated)	> 100 µM	> 100 µM	22 µM	1.5 µM
COC(=O)c1cc(/C=C2\COc3cc(OC)c(OC)c(OC)c3C2=O)ccc1OC	6.1 µM	> 100 µM	3.2 µM	5.6 µM
COc1cc(/C=C2\COc3cc(OC)c(OC)c(OC)c3C2=O)ccc1O	5.2 µM	26 µM	6.2 µM	3.3 µM
C=CCOc1ccc(C[C@H](NC(=O)OC(C)(C)C)C(=O)Nc2cc(CC3COc4cc(OC)c(OC)c(OC)c4C3=O)ccc2OC)cc1 (some centres not stated)	2.5 µM	1.9 µM	4.5 µM	13 µM
COc1ccc(CC2COc3cc(OC)c(OC)c(OC)c3C2=O)cc1OC(=O)/C=C/c1ccccc1 (configuration not stated)	> 100 µM	> 100 µM	> 100 µM	0.17 µM
C=CCOc1ccc(C[C@H](NC(=O)OC(C)(C)C)C(=O)Oc2cc(CC3COc4cc(OC)c(OC)c(OC)c4C3=O)ccc2OC)cc1 (some centres not stated)	52 µM	> 100 µM	0.091 µM	0.16 µM
COc1ccc(CC2COc3cc(OC)c(OC)c(OC)c3C2=O)cc1OC(=O)c1ccccc1 (configuration not stated)	> 100 µM	> 100 µM	> 100 µM	0.65 µM
COc1ccc(CC2COc3cc(OC)c(OC)c(OC)c3C2=O)cc1OC(=O)[C@H](Cc1ccc(OCc2ccccc2)cc1)NC(=O)OC(C)(C)C (some centres not stated)	> 100 µM	> 100 µM	> 100 µM	0.51 µM
COc1ccc(CC2COc3cc(OC)c(O)c(O)c3C2=O)cc1O (configuration not stated)	> 100 µM	10 µM	18 µM	45 µM
COc1ccc(/C=C2\COc3cc(OC)c(OC)c(OC)c3C2=O)cc1OCc1ccccc1	33 µM	3.5 µM	16 µM	4.3 µM

SMILES	GI50 [1]	GI50 [2]	GI50 at 48 h [3]	GI50 [4]
COc1ccc(CC2COc3cc(OC)c(OC)c(OC)c3C2=O)cc1O (configuration not stated)	> 100 µM	> 100 µM	12 µM	2 µM
COc1ccc(/C=C2\COc3cc(OC)c(OC)c(OC)c3C2=O)cc1O	44 µM	0.22 µM	5.6 µM	46 µM
COc1ccc(CC2COc3cc(OC)c(OC)c(OC)c3C2=O)cc1OCc1ccccc1 (configuration not stated)	20 µM	61 µM	> 100 µM	22 µM
CCN(CC)C(=O)Oc1cc(CC2COc3cc(OC)c(OC)c(OC)c3C2=O)ccc1OC (configuration not stated)	24 µM	> 100 µM	> 100 µM	49 µM
COc1cc(/C=C2\COc3cc(OC)c(OC)c(OC)c3C2=O)ccc1OCc1ccccc1	14 µM	68 µM	52 µM	35 µM
COc1ccc(CC2COc3cc(OC)c(OC)c(OC)c3C2=O)cc1NC(=O)[C@H](Cc1ccc(OCc2ccccc2)cc1)NC(=O)OC(C)(C)C (some centres not stated)	0.39 µM	> 100 µM	> 100 µM	> 100 µM
COc1ccc(CC2COc3cc(OC)c(OC)c(OC)c3C2=O)cc1OC(=O)[C@H](Cc1ccccc1)NC(=O)OCc1ccccc1 (some centres not stated)	> 100 µM	> 100 µM	> 100 µM	0.14 µM
COc1ccc(CC2COc3cc(OC)c(OC)c(OC)c3C2=O)cc1NC(=O)[C@H](Cc1ccccc1)NC(=O)OC(C)(C)C (some centres not stated)	4.7 µM	3.1 µM	8.6 µM	22 µM
COc1ccc(/C=C2\COc3cc(OC)c(OC)c(OC)c3C2=O)cc1F	9.8 µM	7 µM	7.6 µM	2.8 µM
COc1cc2c(c(OC)c1OC)C(=O)C(Cc1ccccc1)CO2 (configuration not stated)	> 100 µM	> 100 µM	> 100 µM	> 100 µM
COc1ccc(CC2COc3cc(OC)c(OC)c(O)c3C2=O)cc1O (configuration not stated)	> 100 µM	> 100 µM	44 µM	> 100 µM
COc1ccc(CC2COc3cc(O)c(OC)c(O)c3C2=O)cc1O (configuration not stated)	9.8 µM	48 µM	0.38 µM	0.22 µM
CCNC(=O)N[C@@H](Cc1ccccc1)C(=O)Oc1cc(CC2COc3cc(OC)c(OC)c(OC)c3C2=O)ccc1OC (some centres not stated)	48 µM	98 µM	34 µM	1 µM
COc1ccc(CC2COc3cc(OC)c(OC)c(OC)c3C2=O)cc1N (configuration not stated)	> 100 µM	> 100 µM	0.51 µM	1.1 µM
C=CCOc1cc(/C=C2\COc3cc(OC)c(OC)c(OC)c3C2=O)ccc1OC	2.8 µM	1.1 µM	12 µM	3.9 µM
COc1ccc(CC2COc3cc(O)c(OC)c(OC)c3C2=O)cc1O (configuration not stated)	> 100 µM	> 100 µM	> 100 µM	> 100 µM
CC[C@H](C)[C@H](NC(=O)OC(C)(C)C)C(=O)Oc1cc(CC2COc3cc(OC)c(OC)c(OC)c3C2=O)ccc1OC (some centres not stated)	24 µM	> 100 µM	> 100 µM	3.1 µM
COc1ccc(/C=C2\COc3cc(OC)c(OC)c(OC)c3C2=O)cc1[N+](=O)[O-]	2.2 µM	12 µM	15 µM	4.8 µM
COC(=O)c1cc(CC2COc3cc(OC)c(OC)c(OC)c3C2=O)ccc1OC (configuration not stated)	40 µM	> 100 µM	17 µM	18 µM
